Source: PubChem (Johns Hopkins Ion Channel Center)
RGS4 act: potentiators or activators of RGS4; HEK293 M3R/inducible RGS4, carbachol calcium flux Fluo4; active compounds read low; B-score at 10 µM; 0.92% of 310,000 active;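 active means B-score of the integrated calcium signal more than 4 SD below the library mean, with starting fluorescence not abnormally high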;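 further: negative B-score means reduced calcium response which marks RGS4 activation or potentiation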
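Material: M3R-expressing HEK293 line, RGS4 induced by doxycycline | Schedule: Overnight RGS4 induction, 30 min dye load 37 °C, 20 min compound RT | Measured by: Fluo4 fluorescence kinetic imaging of calcium | Read-out: Integrated calcium ratio converted to B score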
MrgX1 ag: agonists of human MrgX1 receptor; Q96LB2; 0.44% of 310,000 active; MrgX1-HEK293 cells, Fluo-4 calcium fluorescence, agonist mode; active compounds read high; AID 588627; B-score at 10 µM;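 active means calcium response B-score plate-corrected fluorescence ratio at least 3 library SD, with starting fluorescence B-score inside 5 SD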
Target sequence (Q96LB2 whole entry, looked up): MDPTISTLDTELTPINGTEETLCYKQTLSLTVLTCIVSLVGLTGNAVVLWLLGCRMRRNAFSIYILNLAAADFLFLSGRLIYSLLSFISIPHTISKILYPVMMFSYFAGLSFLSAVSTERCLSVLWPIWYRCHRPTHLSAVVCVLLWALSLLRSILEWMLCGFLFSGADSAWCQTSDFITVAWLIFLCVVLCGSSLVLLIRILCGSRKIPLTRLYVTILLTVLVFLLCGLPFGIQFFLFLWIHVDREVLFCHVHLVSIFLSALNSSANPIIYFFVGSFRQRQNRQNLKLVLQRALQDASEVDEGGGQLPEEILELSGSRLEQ
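Material: MrgX1-expressing HEK293 cells; input: 15,000 cells per well; doses: test compound given as first of three sequential additions; schedule: overnight plating before 1 h dye loading; technique: Fluo-4 NW calcium-flux fluorescence, kinetic read; evaluation: baseline-normalised fluorescence change ratio, B-scored; control set: plate-wise positive and negative controls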
MrgX1 allo act: human MrgX1 positive allosteric modulation, primary screen; MrgX1-HEK293, Fluo-4 calcium flux, FDSS; active compounds read high; Q96LB2; B-score at 10 µM; 0.63% of 310,000 active;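 active means plate-corrected calcium response at least 3 library SD above typical, normal starting fluorescence, not activating the receptor alone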;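 further: compound read alongside a low EC10 to EC30 dose of BAM8-22 agonist; peak minus trough fluorescence over baseline measured at the second addition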
MrgX1 antagonist: human MrgX1 receptor antagonism, primary screen; AID 588676; 1.3% of 310,000 active; MRGX1-HEK293 calcium flux, Fluo-4, BAM8-22 antagonism; active compounds read low; B-score at 10 µM; Q96LB2;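 active means calcium-response B-score plate-corrected more than 3 library SD below zero, starting fluorescence within 5 deviations, no agonist response on first addition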;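 further: peak minus trough fluorescence over baseline after final BAM8-22 challenge near maximal dose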
RGS4 inh: inhibitors of human RGS4; HEK293 M3R/RGS4 inducible, Fluo-4 calcium flux; active compounds read high; triggered by carbachol at its EC20; B-score at 10 µM; 0.45% of 310,000 active;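 active means B-score, a plate-corrected calcium signal, over three deviations above library mean, with baseline fluorescence within five deviations of library mean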;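 further: RGS4 expression induced by doxycycline in cells with stable M3 receptor; B-score is computed from the integrated fluorescence ratio over baseline after carbachol; higher B-score means a larger calcium signal and so more RGS4 inhibition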
Target sequence (P49798 whole entry, looked up): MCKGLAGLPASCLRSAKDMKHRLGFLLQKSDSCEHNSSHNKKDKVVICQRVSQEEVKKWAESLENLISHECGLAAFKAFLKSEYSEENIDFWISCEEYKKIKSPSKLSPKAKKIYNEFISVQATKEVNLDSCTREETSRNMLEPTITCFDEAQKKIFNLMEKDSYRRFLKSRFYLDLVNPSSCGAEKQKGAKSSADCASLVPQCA
Large screens that a line does not name were inactive. Hits are enriched below; roughly 3.5% of the tested compounds scored in any of these assays.

O=C(COc1ccc2ccccc2c1)Nc1ccccc1C(=O)O	none
CCOC(=O)C1=C(c2ccccc2)NC(=O)NC1c1cc(Cl)c(O)c(OC)c1 (stereo not given)	none
CC(=O)NC(=S)NNC(=O)C(c1ccccc1)c1ccccc1	MrgX1 allo act 12
O=C(CSc1nc2ccccc2s1)N1c2ccccc2Sc2ccc(Cl)cc21	none
COc1cccc(/C=C2\SC(=S)N(CCCC(=O)N(CCO)c3ccccc3)C2=O)c1	none
CC(C)NCC(O)c1ccc(O)c(O)c1 (stereo not given)	MrgX1 ag 33
CCOC(=O)N1CCN(c2nc3ccccn3c(=O)c2C=O)CC1	none
Cc1cc(OCc2cc(C(=O)N3CCC(Oc4cccnc4)CC3)no2)cc(C)c1Cl	RGS4 act -7
CCOc1ccc(CN2CCN(CCCc3ccccc3)CC2CCO)cc1 (stereo not given)	none
CCN1CCN(S(=O)(=O)c2ccc(Cl)c(C(=O)NC(C)c3ccccc3Cl)c2)CC1 (stereo not given)	MrgX1 antagonist -5.4
Cc1nn(CCOc2ccccc2)c(=O)n1-c1ccc(Cl)cc1	MrgX1 allo act 10.8
O=C1NC(=S)S/C1=C/c1ccc(N2CCOCC2)o1	none
CC(=O)NC(CC(=O)N1CCCC1)c1ccccc1 (stereo not given)	MrgX1 antagonist -5.3
CCOC(=O)N1CCC(NC(=O)CN(c2ccc(C(C)C)cc2)S(=O)(=O)c2c(C)nn(C)c2C)CC1	none
COc1ccc(CN(C(=O)CCC(=O)Nc2cc(C)on2)C(C(=O)NC(C)(C)C)c2cccc(OC)c2OC)cc1 (stereo not given)	none
CC(C)=CC(=O)OCC(=O)Nc1cccc([N+](=O)[O-])c1	MrgX1 antagonist -8.6
Cc1cc(Cl)c(S(=O)(=O)N/N=C/c2ccc3c(c2)OCO3)c(Cl)c1	RGS4 act -8.2
CCC(=NCc1ccc(Cl)c(Cl)c1)c1nc(-c2ccco2)oc1O	RGS4 act -7.1
COc1ccc(/C=N/NC(=O)C(=O)N2CCCC2)cc1OC	none
CC(C)=C1C(=O)NN(c2ccc(F)c(Cl)c2)C1=O	none
c1cncc(CSc2nnc(-c3cccnc3)n2Cc2ccco2)c1	none (no result: MrgX1 ag, MrgX1 allo act, MrgX1 antagonist)
COc1cccc(S(=O)(=O)Nc2cccc(C(=O)N3CCOCC3)c2)c1	RGS4 act -7.5
Cc1ccc(-c2nc3ccccn3c2Nc2ccccc2)o1	none
Cc1cc2ncn(C(=O)c3c(-c4c(Cl)cccc4Cl)noc3C)c2cc1C	RGS4 act -7.2
CCC1(O)CC(C(=O)OC)=NN1C(=O)c1ccccc1 (stereo not given)	none
CCN(Cc1nc(-c2cccc(C)c2)no1)C(=O)c1ccco1	none
CN(C)CCNc1oc(COc2ccc(Cl)cc2Cl)nc1C#N	MrgX1 antagonist -6.5
CCOc1cccc(CNc2ccc(O)cc2)c1OCc1ccccc1Cl	MrgX1 ag 29
COc1c(CC=C(C)C)cc(C2CC(=O)c3c(O)cc(O)cc3O2)c(CC=C(C)C)c1O (stereo not given)	RGS4 act -7.6
CCN(c1ccccc1)S(=O)(=O)c1ccc(C(=O)N(CCN(C)C)c2nc3c(F)cc(F)cc3s2)cc1	RGS4 inh 14
CCc1ccc(N=C2NC(=O)/C(=C/c3cc(OC)c(O)c(OC)c3)S2)cc1	MrgX1 antagonist -7.63
Cc1cc(S(=O)(=O)NCCCN2CCOCC2)c(Cl)cc1Cl	none
CC1(c2ccc(OC(F)F)cc2)NC(=O)N(CC(=O)Nc2cccc(F)c2)C1=O (stereo not given)	MrgX1 antagonist -6.2
COC(=O)COn1c(SCC(=O)OC)nc2ccccc2c1=O	MrgX1 antagonist -4.6
NNc1nc(-c2ccccc2Cl)nc2ccccc12	none
O=C(NCc1cccnc1)C(=O)NCC1OCCCN1S(=O)(=O)c1ccc(F)cc1 (stereo not given)	none
CCOC(=O)c1ccc(NC(=S)N2CCSC2c2ccc(OC)cc2)cc1 (stereo not given)	none
O=S(=O)(c1cccc(COc2c(Cl)cccc2Cl)c1)N1CCOCC1	none
CCCN(CC(=O)Nc1ccccc1C)C(=O)c1ccc(=O)n(Cc2ccccc2)n1	none
O=C(CN1C(=O)/C(=C/c2c(F)cccc2Cl)Oc2ccccc21)NCc1ccco1	MrgX1 antagonist -6.6
COc1ccc(Nc2nc(-c3ccccc3F)nc3ccccc23)cc1OC	RGS4 act -7.19
COc1ccc(-n2nc3c(N4CCC(C(=O)N5CCC(C)CC5)CC4)nnc(C)c3c2C)cc1	RGS4 act -6.98
C/C(=N\NC(=O)c1cccc(Cl)c1)C1C(=O)c2ccccc2C1=O	MrgX1 allo act 18.2
CCCCc1cc(=O)oc2cc(OCC(=O)NCc3ccccn3)c(Cl)cc12	none
Cn1ncc(Cl)c1C(=O)Nc1nc2ccc(Cl)cc2s1	none
CCc1ncc(CN2CCCC(C(=O)Nc3ccc(-c4cscn4)cc3)C2)cn1 (stereo not given)	none
COC(=O)c1c(NC(=S)Nc2ccc(F)cc2[N+](=O)[O-])sc2c1CCCCC2	MrgX1 allo act 8.9
CC1CCCN(c2nc(-c3cccnc3)nc3scc(-c4ccccc4)c23)C1 (stereo not given)	RGS4 act -7.3
O=C(Nc1ccc(O)cc1)c1cccc(Oc2ccc([N+](=O)[O-])cc2)c1	MrgX1 antagonist -5.9
Cc1ccc(-c2csc(NC(=O)C3=NN(c4ccccc4)C(=O)CC3)n2)cc1	MrgX1 antagonist -4.8
Cc1ccc(N(CC(=O)NCc2ccccc2)C(=O)CCC(=O)Nc2ccccn2)cc1	none
C#CCOCCOCCOCCNc1nc(N2CCN(C(=O)CCCCCCCCCCNC(=O)Cn3cc(CCCCCN)nn3)CC2)nc(N2CCN(C(=O)CCCCCCCCCCNC(=O)[C@H]([C@@H](C)CC)n3cc(CCCCN=C(N)N)nn3)CC2)n1	MrgX1 ag 116 (no result: RGS4 act, RGS4 inh)
CCCCCCSc1cc(-c2nc3cc(C)ccn3c2NC2CCCCC2)ccc1OC	none
COC(=O)CCCC(=O)N1CCCC(N(C)CCc2ccccc2)C1 (stereo not given)	none
C=CCN1C(c2cccc(C(F)(F)F)c2)=CS/C1=C(/C#N)c1nnc(N2CCOCC2)n1-c1ccccc1	MrgX1 ag 45
CC(SCc1ccccc1)C(=O)Nc1ccccc1-c1ccccc1 (stereo not given)	MrgX1 allo act 12
CCOc1ccc(C(=O)C(CCC(CN(C)C)C(=O)c2ccc(OCC)cc2)CN(C)C)cc1 (stereo not given)	RGS4 act -8 (no result: MrgX1 ag, MrgX1 allo act, MrgX1 antagonist)
C=CCOc1ccc(/C=C/C(=O)OCC(=O)N2CCCc3ccccc32)cc1	MrgX1 antagonist -9.46
COCCCNC(=O)c1ccc2c(c1)nc(C)n2-c1cccc(C)c1	none
Cc1ccc[n+](C2C(c3ccc([N+](=O)[O-])cc3)C(C#N)=C([S-])NC2(O)C2CC2)c1 (stereo not given)	none
O=C(Cn1cc([N+](=O)[O-])cn1)N1CCN(Cc2ccc3c(c2)OCO3)CC1	none
CN1CCCN(C(=O)c2cc(-c3ccc(Cl)c(Cl)c3Cl)nc3ccccc23)CC1	MrgX1 ag 41
CN1CCN(CCC(=O)N2c3ccccc3Sc3ccc(Cl)cc32)CC1	none
O=C(c1cc(COc2ccc(F)cc2F)on1)N1CCN(C2CCCC2)C(=O)C1	none
Cc1ccc(S(=O)(=O)N2[C@@H](c3ccccc3F)C(C(=O)O)=CC[C@H]2c2cccc(Cl)c2)cc1	MrgX1 allo act 11 (no result: RGS4 act, RGS4 inh)
